Source: publication PMC5006629 (Chemical & pharmaceutical bulletin, 2013)
pIC50: −log10 of the molar value. Where two headings read alike, the source gives them in different places.

Assays:
PDE3B = PDE3B (Homo sapiens, UniProt Q13370); type: biochemical
[1] = test system: human HT-29 colon tumor cell line; assay: HT-29 tumor cell growth inhibition; type: cell-based
In short: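 Human HT-29 colon tumour cells. Two-stage screen: test compounds first tested at one concentration in triplicate for % growth inhibition.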

[2] = PDE3 inhibition IC50, cGMP, substrate cGMP
[3] = read-out: % PDE3 inhibition at 50 μM, cAMP, substrate cAMP, 50 μM
[4] = read-out: % PDE3 inhibition at 50 μM, cGMP, substrate cGMP, 50 μM
[5] = Homo sapiens, HT-29, read-out: HT-29 growth inhibition: IC50
[6] = PDE3 inhibition IC50, cAMP, substrate cAMP

Chain of PDE3B (Q13370 whole entry): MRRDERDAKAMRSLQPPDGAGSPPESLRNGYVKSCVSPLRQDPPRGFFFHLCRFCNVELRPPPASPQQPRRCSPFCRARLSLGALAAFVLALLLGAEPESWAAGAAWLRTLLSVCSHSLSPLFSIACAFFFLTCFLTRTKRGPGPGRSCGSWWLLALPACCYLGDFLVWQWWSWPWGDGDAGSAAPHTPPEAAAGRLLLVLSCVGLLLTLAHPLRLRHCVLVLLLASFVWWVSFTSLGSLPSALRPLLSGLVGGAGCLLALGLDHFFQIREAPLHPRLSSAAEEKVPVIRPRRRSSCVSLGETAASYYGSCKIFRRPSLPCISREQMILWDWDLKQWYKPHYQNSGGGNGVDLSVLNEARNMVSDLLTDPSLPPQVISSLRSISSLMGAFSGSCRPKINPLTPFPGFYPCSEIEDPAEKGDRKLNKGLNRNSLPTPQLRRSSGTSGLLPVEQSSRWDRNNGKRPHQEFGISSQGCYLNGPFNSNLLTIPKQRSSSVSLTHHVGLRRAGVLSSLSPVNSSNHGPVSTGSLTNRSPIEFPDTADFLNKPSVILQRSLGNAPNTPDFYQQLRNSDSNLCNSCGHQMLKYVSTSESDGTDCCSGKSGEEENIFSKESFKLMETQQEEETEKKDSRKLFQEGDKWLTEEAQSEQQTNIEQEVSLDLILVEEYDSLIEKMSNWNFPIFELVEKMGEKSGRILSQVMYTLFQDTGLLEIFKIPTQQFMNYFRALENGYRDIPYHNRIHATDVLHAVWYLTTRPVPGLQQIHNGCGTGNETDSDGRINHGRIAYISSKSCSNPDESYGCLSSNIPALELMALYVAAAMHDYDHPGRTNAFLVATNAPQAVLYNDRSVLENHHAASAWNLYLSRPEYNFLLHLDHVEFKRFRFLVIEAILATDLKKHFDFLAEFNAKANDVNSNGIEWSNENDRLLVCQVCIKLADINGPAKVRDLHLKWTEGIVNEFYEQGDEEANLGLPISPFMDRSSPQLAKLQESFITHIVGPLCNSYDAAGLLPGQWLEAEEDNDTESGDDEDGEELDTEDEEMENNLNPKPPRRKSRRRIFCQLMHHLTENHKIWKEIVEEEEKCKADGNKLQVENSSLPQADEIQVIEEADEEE

% PDE3 inhibition at 50 μM, cAMP (PDE3B; substrate cAMP, 50 μM) [%] | % PDE3 inhibition at 50 μM, cGMP (PDE3B; substrate cGMP, 50 μM) [%] | pIC50 ([1]; read-out: HT-29 growth inhibition: IC50, HT-29 colorectal cancer cell line, 10 concentrations) | pIC50 (PDE3B; [2]) | inhibition at 50 µM (PDE3B; [3]) [%] | inhibition at 50 µM (PDE3B; [4]) [%] | pIC50 [1, 5] | pIC50 (PDE3B; [6]) | PDE3 inhibition with cAMP as substrate (in words) (PDE3B; substrate cAMP) | Compound | HT-29 growth inhibition: % Growth inhibition at 50 μM ([1]; HT-29 colorectal cancer cell line, 50 μM, triplicate) [%] | induction of apoptosis to the HT-29 cell line (in words) ([1]; HT-29 cell line, positive control)
– | – | – | 4.96 | 48 | 85 | 4.74 | – | did not inhibit PDE3 | CCOc1ccccc1-c1cc(-c2cccc(Br)c2)nc2ncnc(N)c12 [Compound 6, 7-(3-Bromophenyl)-5-(2-ethoxyphenyl)pyrido[2,3-d]pyrimidin-4-amine] | – | –
– | – | – | 4.97 | 62 | 78.6 | 5.87 | 4.62 | – | COc1ccccc1-c1cc(-c2cccc(Br)c2)nc2nc[nH]c(=O)c12 [Compound 7, 7-(3-Bromophenyl)-5-(2-methoxyphenyl)pyrido[2,3-d]pyrimidin-4(3H)-one] | – | –
– | – | – | – | 77 | 95 | < 4.30 | – | – | Cc1[nH]c(=O)c(C#N)cc1-c1ccncc1 [Milrinone, reference compound] | – | inactivity

The remaining lines, values behind:

Compound | % PDE3 inhibition at 50 μM, cAMP (PDE3B; substrate cAMP, 50 μM) [%] | % PDE3 inhibition at 50 μM, cGMP (PDE3B; substrate cGMP, 50 μM) [%] | pIC50 ([1]; read-out: HT-29 growth inhibition: IC50, HT-29 colorectal cancer cell line, 10 concentrations) | pIC50 (PDE3B; [2]) | inhibition at 50 µM (PDE3B; [3]) [%] | inhibition at 50 µM (PDE3B; [4]) [%] | pIC50 [1, 5] | pIC50 (PDE3B; [6]) | PDE3 inhibition with cAMP as substrate (in words) (PDE3B; substrate cAMP) | HT-29 growth inhibition: % Growth inhibition at 50 μM ([1]; HT-29 colorectal cancer cell line, 50 μM, triplicate) [%] | induction of apoptosis to the HT-29 cell line (in words) ([1]; HT-29 cell line, positive control)
6-(2-Bromophenyl)-4-(2-ethoxyphenyl)-2-oxo-1,2-dihydropyridine-3-carbonitrile [Compound 4] | 70 | 72 | 4.81 | – | – | – | – | – | – | 68 | –
COc1ccccc1-c1cc(-c2cccc(Br)c2)nc(N)c1C#N [Compound 1, 2-Amino-6-(3-bromophenyl)-4-(2-methoxyphenyl)nicotinonitrile] | – | – | – | 5.40 | ≤ 50 | 105 | – | – | – | – | –
CCOc1ccccc1-c1cc(-c2cccc(Br)c2)nc(N)c1C#N [Compound 2, 2-Amino-6-(3-bromophenyl)-4-(2-ethoxyphenyl)nicotinonitrile] | – | – | – | – | – | ≤ 50 | 4.37 | – | – | – | –
COc1ccccc1-c1cc(-c2ccc(-c3ccc(Br)cc3)cc2)nc(N)c1C#N [Compound 3, 2-Amino-6-(4′-bromobiphenyl-4-yl)-4-(2-methoxyphenyl)nicotinonitrile] | – | – | – | 4.87 | 55 | 85 | 4.49 | 4.45 | – | – | –
N#Cc1c(-c2ccccc2Cl)cc(-c2ccccc2Br)[nH]c1=O [Compound 5, 6-(2-Bromophenyl)-4-(2-chlorophenyl)-2-oxo-1,2-dihydropyridine-3-carbonitrile] | – | – | – | 4.98 | 77 | 75 | 4.98 | 5.21 | – | – | –
